Calls of active or inactive are those of the source. The rule behind the calls is not given here.
Columns and labels:
[1] = molecular target: T1, Nitric oxide synthase, inducible (Mus musculus) (UniProt P29477); test: Inhibition of iNOS in LPS-induced mouse RAW264.7 cells assessed as inhibition of […] up to 33.3 uM measured after 24 hrs; type: cell-based
T1 sequence (whole entry): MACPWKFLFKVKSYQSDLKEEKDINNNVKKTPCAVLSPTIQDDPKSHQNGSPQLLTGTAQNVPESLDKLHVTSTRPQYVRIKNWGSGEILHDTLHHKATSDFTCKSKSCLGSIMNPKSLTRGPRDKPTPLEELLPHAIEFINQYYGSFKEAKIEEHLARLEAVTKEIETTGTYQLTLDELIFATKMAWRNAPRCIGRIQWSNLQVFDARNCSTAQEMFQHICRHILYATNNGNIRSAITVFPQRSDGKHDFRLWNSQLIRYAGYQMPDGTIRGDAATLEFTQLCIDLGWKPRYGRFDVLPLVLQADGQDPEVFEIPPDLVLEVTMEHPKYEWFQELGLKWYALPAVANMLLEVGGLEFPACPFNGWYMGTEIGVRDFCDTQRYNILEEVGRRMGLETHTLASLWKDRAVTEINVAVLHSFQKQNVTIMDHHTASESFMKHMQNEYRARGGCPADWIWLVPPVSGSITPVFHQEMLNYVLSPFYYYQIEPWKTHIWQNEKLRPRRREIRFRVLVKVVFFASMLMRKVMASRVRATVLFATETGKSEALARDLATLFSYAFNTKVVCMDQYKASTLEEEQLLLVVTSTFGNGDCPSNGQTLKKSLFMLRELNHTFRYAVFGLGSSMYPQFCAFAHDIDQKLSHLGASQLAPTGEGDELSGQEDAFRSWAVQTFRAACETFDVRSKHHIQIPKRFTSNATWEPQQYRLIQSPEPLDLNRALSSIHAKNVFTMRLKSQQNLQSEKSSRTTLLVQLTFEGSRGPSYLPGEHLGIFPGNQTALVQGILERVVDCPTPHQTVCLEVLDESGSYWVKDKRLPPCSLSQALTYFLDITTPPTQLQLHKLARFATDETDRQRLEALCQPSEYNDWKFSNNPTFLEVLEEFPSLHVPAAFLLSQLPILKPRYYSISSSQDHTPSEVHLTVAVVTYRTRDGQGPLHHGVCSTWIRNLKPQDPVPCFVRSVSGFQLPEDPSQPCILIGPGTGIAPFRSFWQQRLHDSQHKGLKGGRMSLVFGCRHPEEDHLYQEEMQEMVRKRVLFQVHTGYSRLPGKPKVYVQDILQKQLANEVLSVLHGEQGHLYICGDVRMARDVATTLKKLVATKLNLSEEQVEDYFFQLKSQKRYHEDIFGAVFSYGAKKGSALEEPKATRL
In short: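 RAW 264.7 macrophages seeded at 50 000 per well and grown 24 h. Compound added 30 min before LPS (5 μg/mL), then cells incubated a further 24 h. Nitrite in the supernatant measured with Griess reagent relative to vehicle control. Parthenolide served as positive control; cytotoxicity checked in parallel.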

HL-60 [2] = test: Inhibition of PMA induced ROS generation in human HL60 cells assessed as inhibition of ROA mediated oxidation of DCFH; type: functional, cell-based
In short: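 HL-60 cells (0.8 × 10⁶/mL) in RPMI-1640 with 10% FBS were pretreated 30 min with compound (0.4–100 μM). PMA (100 ng/mL) was then added for 30 min, followed by DCFH-DA (5 μg/mL) for 15 min. DCF fluorescence read at Ex 485 / Em 530 nm and compared with vehicle control. Trolox served as positive control.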

[3] = Inhibition of Hedgehog signaling pathway in human HeLa cells assessed as inhibition of PMA induced luciferase at 100 uM treated 30 mins before induction; type: cell-based
In short: (§1)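 Reporter assay in cells transfected with pathway luciferase plasmids. Cells plated at 0.015 × 10⁶ per well in 10% FBS, switched after 24 h to DMEM with 1% FBS, then transfected. 24 h after transfection, compound (final 40, 60, 80 or 100 μM) was added, followed 30 min later by inducer (IL-6, TGF-β, wnt3a or PMA). Luciferase was read 4 or 6 h after induction (6 h for Notch, Wnt, Hedgehog). Value is the IC50 or the lowest concentration giving maximal 50–60% inhibition; two independent experiments.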

[4] = Inhibition of Wnt signaling pathway in human HeLa cells assessed as measured as lowest concentration required 50 to 60 % inhibition of Wnt3a induced luciferase treated 30 mins before induction; type: cell-based; in short: as §1
[5] = Inhibition of Wnt signaling pathway in human HeLa cells assessed as inhibition of Wnt3a induced luciferase treated 30 mins before induction; type: cell-based; in short: as §1
[6] = molecular target: Forkhead box protein O1 (Homo sapiens) (UniProt Q12778); test: Inhibition of FoxO signaling pathway in human HeLa cells assessed as inhibition of luciferase at 100 uM […]; type: cell-based
[7] = Inhibition of Notch signaling pathway in human HeLa cells assessed as inhibition of PMA induced luciferase at 100 uM treated 30 mins before induction; type: cell-based; in short: as §1
[8] = Inhibition of Ets signaling pathway in human HeLa cells assessed as inhibition of PMA induced luciferase at 100 uM treated 30 mins before induction; type: cell-based; in short: as §1
[9] = molecular target: Myc proto-oncogene protein (Homo sapiens) (UniProt P01106); test: Inhibition of Myc signaling pathway in human HeLa cells assessed as inhibition of PMA induced luciferase at 100 uM treated 30 mins before induction; type: cell-based; in short: as §1
[10] = Inhibition of E2F signaling pathway in human HeLa cells assessed as inhibition of PMA induced luciferase at 100 uM treated 30 mins before induction; type: cell-based; in short: as §1
[11] = Inhibition of NFkappaB signaling pathway in human HeLa cells assessed as inhibition of PMA induced luciferase at 100 uM treated 30 mins before induction; type: cell-based; in short: as §1
[12] = Inhibition of NFkappaB signaling pathway in human HeLa cells assessed as inhibition of PMA induced luciferase treated 30 mins before induction; type: cell-based; in short: as §1
[13] = Inhibition of AP1 signaling pathway in human HeLa cells assessed as measured as lowest concentration required 50 to 60 % inhibition of PMA induced luciferase treated 30 mins before induction; type: cell-based; in short: as §1
[14] = Inhibition of AP1 signaling pathway in human HeLa cells assessed as inhibition of PMA induced luciferase treated 30 mins before induction; type: cell-based; in short: as §1
HeLa [15] = test: Inhibition of smad3/4 signaling pathway in human HeLa cells assessed as measured as lowest concentration required 50 to 60 % inhibition of TGF-beta induced luciferase treated 30 mins before induction; type: functional; in short: as §1
HeLa [16] = test: Inhibition of Stat3 signaling pathway in human HeLa cells assessed as inhibition of IL-6 induced luciferase at 100 uM treated 30 mins before induction; type: functional; in short: as §1
HeLa [17] = test: Inhibition of smad3/4 signaling pathway in human HeLa cells assessed as inhibition of TGF-beta induced luciferase treated 30 mins before induction; type: functional, cell-based; in short: as §1
Vero = test: Cytotoxicity against african green monkey Vero cells assessed as growth inhibition measured at 100 uM after 48 hrs by […] assay; type: cell-based; details: chlorocebus sabaeus
LLC-PK1 = test: Cytotoxicity against pig LLC-PK1 cells assessed as growth inhibition measured at 100 uM after 48 hrs by […] assay; type: cell-based, Sus scrofa; details: llc-pk1, 48 h
SK-OV-3 = test: Cytotoxicity against human SKOV3 cells assessed as growth inhibition measured at 100 uM after 48 hrs by […] assay; type: functional, cell-based
HL-60 [18] = test: Cytotoxicity against human HL60 cells assessed as growth inhibition measured after 48 hrs by XTT assay; type: functional, cell-based; details: HL-60, 48 h
HeLa [19] = test: Cytotoxicity against human HeLa cells assessed as growth inhibition measured after 48 hrs by Neutral Red dye assay
SK-MEL = test: Cytotoxicity against human SK-MEL cells assessed as growth inhibition measured after 48 hrs by Neutral Red dye assay
KB = test: Cytotoxicity against human KB cells assessed as growth inhibition measured at 100 uM after 48 hrs by Neutral Red dye assay
BT-549 = test: Cytotoxicity against human BT549 cells assessed as growth inhibition measured at 100 uM after 48 hrs by Neutral Red dye assay

Chain of Forkhead box protein O1 (Homo sapiens) (Q12778 whole entry): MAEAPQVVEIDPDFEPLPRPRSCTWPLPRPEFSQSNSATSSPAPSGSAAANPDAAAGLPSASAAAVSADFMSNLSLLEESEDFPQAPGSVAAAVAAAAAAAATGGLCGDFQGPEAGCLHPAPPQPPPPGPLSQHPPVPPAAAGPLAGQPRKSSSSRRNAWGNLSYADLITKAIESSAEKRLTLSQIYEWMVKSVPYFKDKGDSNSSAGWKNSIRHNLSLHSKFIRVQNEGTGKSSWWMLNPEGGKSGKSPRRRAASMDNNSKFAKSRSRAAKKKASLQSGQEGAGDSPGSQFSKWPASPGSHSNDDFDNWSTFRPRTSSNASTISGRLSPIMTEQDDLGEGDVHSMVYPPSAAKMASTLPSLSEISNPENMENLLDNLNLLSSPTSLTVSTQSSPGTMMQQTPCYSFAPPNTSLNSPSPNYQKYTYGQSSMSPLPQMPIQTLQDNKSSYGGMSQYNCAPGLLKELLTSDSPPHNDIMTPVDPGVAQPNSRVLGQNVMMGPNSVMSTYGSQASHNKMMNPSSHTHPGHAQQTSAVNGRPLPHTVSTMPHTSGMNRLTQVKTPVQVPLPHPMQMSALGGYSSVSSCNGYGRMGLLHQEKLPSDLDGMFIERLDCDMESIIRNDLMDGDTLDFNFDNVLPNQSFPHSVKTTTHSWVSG
Chain of Myc proto-oncogene protein (Homo sapiens) (P01106 whole entry): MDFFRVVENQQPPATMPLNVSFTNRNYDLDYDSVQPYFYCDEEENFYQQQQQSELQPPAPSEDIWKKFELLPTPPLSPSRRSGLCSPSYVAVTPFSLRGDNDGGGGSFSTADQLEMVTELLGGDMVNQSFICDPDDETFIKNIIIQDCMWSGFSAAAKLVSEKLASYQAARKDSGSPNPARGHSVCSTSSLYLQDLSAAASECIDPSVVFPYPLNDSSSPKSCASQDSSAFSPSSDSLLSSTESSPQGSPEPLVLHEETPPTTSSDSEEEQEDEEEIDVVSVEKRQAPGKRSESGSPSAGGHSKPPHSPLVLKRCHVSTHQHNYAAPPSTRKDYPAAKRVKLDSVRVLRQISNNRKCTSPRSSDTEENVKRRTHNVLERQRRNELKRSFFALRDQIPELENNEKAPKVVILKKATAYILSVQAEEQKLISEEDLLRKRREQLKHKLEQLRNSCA

Which inhibition [1] does the source give for `COc1cc(/C=C/c2ccc(OC)c(OC)c2)cc(OC)c1` [(E)-3,4,3',5'-TETRAMETHOXYSTILBENE] here?
The inhibition was “inactive”.

What about the IC50 (HL-60 [2]) of the same compound?
The IC50 was 33.3 µM.

And the inhibition [3]?
Its inhibition is less than 40%.

And the MED [4]?
Its MED is 80 µM.

What about the IC50 [5] of the same compound?
The IC50 was 80 µM.

And the inhibition [6]?
The inhibition was less than 40%.

What about the inhibition [7] of the same compound?
The inhibition was less than 40%.

And the inhibition [8]?
The inhibition was less than 40%.

And the inhibition [9]?
Its inhibition is less than 40%.

What about the inhibition [10] of the same compound?
Its inhibition is less than 40%.

What about the inhibition [11] of the same compound?
The inhibition was less than 40%.

And the IC50 [12]?
The IC50 was 90 µM.

What about the MED [13] of the same compound?
Its MED is 100 µM.

What about the IC50 [14] of the same compound?
The IC50 was 80 µM.

And the MED (HeLa [15])?
The MED was 77 µM.

And the inhibition at 100 µM (HeLa [16])?
Its inhibition at 100 µM is less than 40%.

And the IC50 (HeLa [17])?
Its IC50 is 100 µM.

And the “growth inhibition (GI)” value (Vero)?
The value was “Not Active”.

What about the “growth inhibition (GI)” value (LLC-PK1) of the same compound?
The value was “Not Active”.

What about the “growth inhibition (GI)” value (SK-OV-3) of the same compound?
The value was “inactive”.

What about the IC50 (HL-60 [18]) of the same compound?
Its IC50 is 33.3 µM.

And the IC50 (HeLa [19])?
Its IC50 is 8 µM.

And the IC50 (SK-MEL)?
The IC50 was 60 µM.

What about the “growth inhibition (GI)” value (KB) of the same compound?
The value was “inactive”.

And the “growth inhibition (GI)” value (BT-549)?
Its value is “inactive”.

— ChEMBL document CHEMBL2346506, “Cytotoxicity and modulation of cancer-related signaling by (Z)- and (E)-3,4,3',5'-tetramethoxystilbene isolated from Eugenia rigida” (J Nat Prod, 2013)
